Like-named read-outs stand apart in the source and are kept apart here.
Tests used:
PYK2 [1] = biological target: T1, PYK2 (Homo sapiens, UniProt Q14289); experiment: Kinase selectivity profiling, HTRF kinEASE-TK; assay type: biochemical
Summary of the method: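 HTRF KinEASE-TK format; enzyme level, reaction time and ATP level were optimised beforehand. Test compound in kinase buffer, at half-log serial dilutions from 100 µM top (final), was mixed with TK substrate-biotin and kinase. ATP was added to start the reaction, which ran at room temperature. Eu3+-cryptate TK antibody and streptavidin-XL665 (0.125 μM final) were added; TR-FRET was read after 1 h. Triplicates; IC50 from sigmoid dose-response fit.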

PYK2 [2] = biological target: T1, PYK2; details: read-out: Reported IC50 PYK2; cited from earlier work
[3] = biological target: Truncated human FAK(PTK2) (Homo sapiens, UniProt Q05397); experiment: In vitro FAK inhibition, HTRF kinEASE-TK kinase assay; assay type: biochemical
Sequence of Truncated human FAK(PTK2) (Q05397 376-1052): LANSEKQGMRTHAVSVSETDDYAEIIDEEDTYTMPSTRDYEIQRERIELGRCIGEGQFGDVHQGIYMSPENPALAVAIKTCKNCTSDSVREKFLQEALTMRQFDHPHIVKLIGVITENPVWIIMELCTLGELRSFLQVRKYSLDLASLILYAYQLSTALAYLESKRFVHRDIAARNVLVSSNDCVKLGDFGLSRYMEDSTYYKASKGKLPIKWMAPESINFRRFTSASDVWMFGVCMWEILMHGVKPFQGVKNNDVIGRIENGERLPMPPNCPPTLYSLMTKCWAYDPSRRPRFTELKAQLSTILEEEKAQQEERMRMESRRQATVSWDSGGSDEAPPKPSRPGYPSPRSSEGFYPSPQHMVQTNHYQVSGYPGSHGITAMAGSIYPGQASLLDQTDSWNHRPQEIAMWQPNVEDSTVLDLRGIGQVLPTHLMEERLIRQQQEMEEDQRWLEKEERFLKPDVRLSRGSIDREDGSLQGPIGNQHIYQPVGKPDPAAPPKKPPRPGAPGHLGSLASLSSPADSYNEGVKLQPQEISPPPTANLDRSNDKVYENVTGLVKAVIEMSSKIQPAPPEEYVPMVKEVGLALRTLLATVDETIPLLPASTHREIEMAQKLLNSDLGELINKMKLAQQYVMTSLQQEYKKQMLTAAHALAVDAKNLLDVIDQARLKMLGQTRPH

IGF-1R = IGF-1R (Homo sapiens, UniProt P08069); experiment: Kinase selectivity profiling, HTRF kinEASE-TK; assay type: biochemical; details: relative to FAK
EGFR = EGFR (Homo sapiens, UniProt P00533); experiment: biochemical; assay type: biochemical
Sequence of EGFR (P00533 25-1210, species assumed): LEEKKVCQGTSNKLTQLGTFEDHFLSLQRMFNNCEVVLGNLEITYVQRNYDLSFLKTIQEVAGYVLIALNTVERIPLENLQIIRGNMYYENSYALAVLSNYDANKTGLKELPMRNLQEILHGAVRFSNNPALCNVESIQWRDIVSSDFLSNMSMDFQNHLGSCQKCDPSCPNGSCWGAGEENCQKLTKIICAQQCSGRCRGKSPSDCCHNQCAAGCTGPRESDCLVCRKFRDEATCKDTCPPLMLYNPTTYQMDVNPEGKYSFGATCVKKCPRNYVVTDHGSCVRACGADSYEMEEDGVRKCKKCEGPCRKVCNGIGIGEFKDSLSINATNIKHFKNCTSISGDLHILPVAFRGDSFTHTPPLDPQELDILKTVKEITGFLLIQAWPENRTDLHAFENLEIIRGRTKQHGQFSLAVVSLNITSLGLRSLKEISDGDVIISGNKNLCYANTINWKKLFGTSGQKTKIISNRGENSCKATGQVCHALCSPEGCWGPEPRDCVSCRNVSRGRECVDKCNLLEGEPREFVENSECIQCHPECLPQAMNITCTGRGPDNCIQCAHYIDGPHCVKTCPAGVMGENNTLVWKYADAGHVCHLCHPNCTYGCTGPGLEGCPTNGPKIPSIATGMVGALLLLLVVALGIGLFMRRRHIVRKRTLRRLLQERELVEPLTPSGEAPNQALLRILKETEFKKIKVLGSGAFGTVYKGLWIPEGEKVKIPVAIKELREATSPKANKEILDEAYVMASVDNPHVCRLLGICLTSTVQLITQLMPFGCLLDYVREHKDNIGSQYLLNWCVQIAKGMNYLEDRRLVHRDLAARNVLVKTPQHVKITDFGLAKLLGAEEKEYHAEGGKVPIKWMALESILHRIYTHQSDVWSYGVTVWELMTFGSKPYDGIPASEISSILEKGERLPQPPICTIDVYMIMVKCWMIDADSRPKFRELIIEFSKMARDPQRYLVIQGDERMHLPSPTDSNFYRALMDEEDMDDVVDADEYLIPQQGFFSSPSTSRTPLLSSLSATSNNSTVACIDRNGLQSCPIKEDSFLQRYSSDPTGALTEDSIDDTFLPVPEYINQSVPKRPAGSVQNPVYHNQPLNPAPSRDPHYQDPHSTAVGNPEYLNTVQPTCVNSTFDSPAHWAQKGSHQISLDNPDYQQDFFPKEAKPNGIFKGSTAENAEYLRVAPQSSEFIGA

PDGFRβ = PDGFRβ (Homo sapiens, UniProt P09619); experiment: Kinase selectivity profiling, HTRF kinEASE-TK; assay type: biochemical; details: relative to FAK
Sequence of PDGFRβ (P09619 33-1106, species assumed): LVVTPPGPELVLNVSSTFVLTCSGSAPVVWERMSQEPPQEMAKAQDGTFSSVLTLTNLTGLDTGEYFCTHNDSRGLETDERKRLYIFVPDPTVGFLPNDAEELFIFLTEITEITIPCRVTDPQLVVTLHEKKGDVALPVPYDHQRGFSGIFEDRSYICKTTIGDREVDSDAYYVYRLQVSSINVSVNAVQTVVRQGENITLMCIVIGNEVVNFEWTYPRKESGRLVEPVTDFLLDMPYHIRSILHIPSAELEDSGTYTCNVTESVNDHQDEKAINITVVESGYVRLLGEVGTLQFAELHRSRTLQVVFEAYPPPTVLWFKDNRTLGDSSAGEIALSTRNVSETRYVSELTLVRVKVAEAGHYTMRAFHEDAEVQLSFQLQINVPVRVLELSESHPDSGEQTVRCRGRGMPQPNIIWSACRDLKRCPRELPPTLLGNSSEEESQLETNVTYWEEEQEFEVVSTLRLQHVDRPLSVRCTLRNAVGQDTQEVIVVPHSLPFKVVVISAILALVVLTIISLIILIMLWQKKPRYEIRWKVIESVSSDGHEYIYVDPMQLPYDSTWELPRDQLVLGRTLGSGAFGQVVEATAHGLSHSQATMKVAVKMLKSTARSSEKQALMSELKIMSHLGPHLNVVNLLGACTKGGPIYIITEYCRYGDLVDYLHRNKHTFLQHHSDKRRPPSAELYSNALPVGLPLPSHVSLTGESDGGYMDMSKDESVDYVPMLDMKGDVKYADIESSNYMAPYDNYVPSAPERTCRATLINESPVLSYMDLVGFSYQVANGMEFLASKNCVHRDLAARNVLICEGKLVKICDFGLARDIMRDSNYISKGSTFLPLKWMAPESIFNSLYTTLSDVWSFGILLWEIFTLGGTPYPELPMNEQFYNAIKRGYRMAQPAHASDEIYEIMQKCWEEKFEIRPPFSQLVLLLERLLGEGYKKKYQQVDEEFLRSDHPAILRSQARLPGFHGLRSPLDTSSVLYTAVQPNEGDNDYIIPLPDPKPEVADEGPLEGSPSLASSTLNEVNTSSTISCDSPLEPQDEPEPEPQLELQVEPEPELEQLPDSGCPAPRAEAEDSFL

T1 sequence (Q14289 whole entry, species assumed): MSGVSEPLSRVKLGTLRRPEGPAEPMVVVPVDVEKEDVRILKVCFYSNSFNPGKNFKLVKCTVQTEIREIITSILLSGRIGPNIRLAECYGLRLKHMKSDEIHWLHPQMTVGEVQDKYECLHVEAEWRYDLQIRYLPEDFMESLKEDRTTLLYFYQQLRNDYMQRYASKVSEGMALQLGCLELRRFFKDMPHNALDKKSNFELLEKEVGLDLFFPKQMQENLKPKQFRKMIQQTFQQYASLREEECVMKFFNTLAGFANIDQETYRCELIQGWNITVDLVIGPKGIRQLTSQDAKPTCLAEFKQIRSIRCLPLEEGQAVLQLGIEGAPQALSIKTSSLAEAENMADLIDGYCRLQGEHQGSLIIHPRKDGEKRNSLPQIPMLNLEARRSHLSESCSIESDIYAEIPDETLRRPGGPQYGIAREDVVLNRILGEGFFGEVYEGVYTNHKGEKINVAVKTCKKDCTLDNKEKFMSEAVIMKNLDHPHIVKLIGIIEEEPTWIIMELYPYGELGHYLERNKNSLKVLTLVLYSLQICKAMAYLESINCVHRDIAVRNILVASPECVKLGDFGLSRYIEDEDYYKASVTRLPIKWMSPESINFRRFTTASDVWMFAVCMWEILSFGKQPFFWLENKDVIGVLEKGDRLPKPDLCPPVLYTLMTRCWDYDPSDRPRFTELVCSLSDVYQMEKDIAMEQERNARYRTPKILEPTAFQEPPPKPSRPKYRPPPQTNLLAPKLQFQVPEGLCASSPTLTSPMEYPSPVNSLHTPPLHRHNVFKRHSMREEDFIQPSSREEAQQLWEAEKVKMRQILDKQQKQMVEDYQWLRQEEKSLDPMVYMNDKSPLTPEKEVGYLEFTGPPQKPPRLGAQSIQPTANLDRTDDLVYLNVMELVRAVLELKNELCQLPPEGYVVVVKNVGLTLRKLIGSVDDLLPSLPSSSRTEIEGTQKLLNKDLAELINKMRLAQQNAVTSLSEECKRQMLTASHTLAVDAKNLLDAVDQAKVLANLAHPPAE

IC50 (PYK2 [1]; read-out: IC50 ± SD PYK2, mean of three determinations)	IC50 [3]	IC50 (PYK2 [1])	selectivity against PYK2 (PYK2 [1]; relative to FAK)	selectivity against IGF-1R (IGF-1R)	IC50 (EGFR)	selectivity against EGFR (EGFR; relative to FAK)	selectivity against PDGFRβ (PDGFRβ)	SMILES	IC50 (PYK2 [2])
5.7 ± 1.4 nM								CNC(=O)c1ccccc1Nc1nc(Nc2ccc(N3CCOCC3)cc2OC)ncc1Cl [NVP-TAE226, reference compound]	3.5 ± 2.1 nM
	57.1 ± 8.3 nM	3560 ± 626 nM	62.4 folds	more than 200 folds	4310 ± 562 nM	75.5 folds	more than 200 folds	COc1ccc(Nc2nc(Nc3ccc(OCCOCCF)cc3)ncc2Br)cc1 [[^19F]2, 5-Bromo-N^2-(4-(2-(2-fluoroethoxy)ethoxy)phenyl)-N^4-(4-methoxyphenyl)pyrimidine-2,4-diamine]	
	1110 ± 60.9 nM							COc1ccc(Nc2nc(Nc3ccc(OCCOCCOCCF)cc3)ncc2Br)cc1 [[^19F]3, 5-Bromo-N^2-(4-(2-(2-(2-fluoroethoxy)ethoxy)ethoxy)phenyl)-N^4-(4-methoxyphenyl)pyrimidine-2,4-diamine]	

— PMC9078890 (RSC Advances, 2018)
